Laboratory results: ChEMBL document CHEMBL1136228 (Bioorg Med Chem Lett, 2003)
Several values for one entry are separate records, joined by “and”; a condition that tells them apart may be missing. Equal values may be shown once.

Tests used:
[1] = biological target: T1, Peroxisome proliferator-activated receptor gamma (Homo sapiens, UniProt P37231)
T1 sequence (P37231 whole entry): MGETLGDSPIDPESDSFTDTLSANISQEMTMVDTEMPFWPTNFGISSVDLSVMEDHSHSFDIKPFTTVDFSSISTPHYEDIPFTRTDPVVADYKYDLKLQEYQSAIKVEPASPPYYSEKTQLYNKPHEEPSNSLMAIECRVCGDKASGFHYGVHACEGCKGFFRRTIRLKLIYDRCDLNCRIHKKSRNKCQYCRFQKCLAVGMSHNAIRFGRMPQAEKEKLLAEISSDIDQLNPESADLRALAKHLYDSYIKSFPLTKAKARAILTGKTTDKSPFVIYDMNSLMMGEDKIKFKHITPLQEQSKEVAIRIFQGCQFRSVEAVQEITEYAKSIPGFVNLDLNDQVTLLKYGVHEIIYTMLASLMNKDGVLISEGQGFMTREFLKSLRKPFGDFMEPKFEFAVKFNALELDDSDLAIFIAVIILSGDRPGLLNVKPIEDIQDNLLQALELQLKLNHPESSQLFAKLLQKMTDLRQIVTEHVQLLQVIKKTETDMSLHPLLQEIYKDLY

[2] = biological target: T2, Peroxisome proliferator-activated receptor alpha (Homo sapiens, UniProt Q07869)
T2 sequence (Q07869 whole entry): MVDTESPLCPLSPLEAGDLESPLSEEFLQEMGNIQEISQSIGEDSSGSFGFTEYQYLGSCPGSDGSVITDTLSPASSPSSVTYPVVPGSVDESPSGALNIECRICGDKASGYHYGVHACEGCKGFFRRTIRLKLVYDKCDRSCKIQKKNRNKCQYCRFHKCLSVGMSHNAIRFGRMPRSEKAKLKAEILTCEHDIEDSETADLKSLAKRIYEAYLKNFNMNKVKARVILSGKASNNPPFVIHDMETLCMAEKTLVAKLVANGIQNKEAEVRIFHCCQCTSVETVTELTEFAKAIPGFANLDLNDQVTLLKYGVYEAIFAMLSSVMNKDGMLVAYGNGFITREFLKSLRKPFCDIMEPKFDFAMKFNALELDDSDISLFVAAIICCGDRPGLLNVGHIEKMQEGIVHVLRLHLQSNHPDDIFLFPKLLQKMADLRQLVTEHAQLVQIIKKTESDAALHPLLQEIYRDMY

[3] = biological target: T2, Peroxisome proliferator-activated receptor alpha; remark: listed apart in the source
[4] = biological target: T1, Peroxisome proliferator-activated receptor gamma; remark: listed apart in the source
Mus musculus [5] = test: Fasting plasma glucose level after 10 mg/kg peroral administration in db/db Mouse; assay type: functional; conditions: route oral
Outline: (§1)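 db/db (lepr db-3J/lepr db-3J) mice dosed orally once daily for 11 days; fasting plasma glucose measured at day 11. Correction is expressed as mean glucose lowering, as a percentage of the difference between vehicle-treated db/db and lean control mice.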

Mus musculus [6] = test: Fasting plasma glucose levels after 30 mg/kg peroral administration in db/db Mouse; assay type: functional; conditions: route oral
Outline: as §1

[7] = biological target: T1, Peroxisome proliferator-activated receptor gamma; test: Binding affinity towards peroxisome proliferator activated receptor gamma (PPAR gamma): Weakly active
[8] = biological target: T2, Peroxisome proliferator-activated receptor alpha; test: Binding affinity towards peroxisome proliferator activated receptor alpha (PPAR alpha); weakly active
[9] = biological target: T1, Peroxisome proliferator-activated receptor gamma; test: Binding affinity towards peroxisome proliferator activated receptor gamma (PPAR gamma); weakly active
Mus musculus [10] = test: Fasting plasma glucose levels after 1 mg/kg peroral administration in db/db Mouse; assay type: functional; conditions: route oral
Outline: as §1

Mus musculus [11] = test: Fasting plasma glucose levels after 3 mg/kg peroral administration in db/db Mouse; assay type: functional; conditions: route oral
Outline: as §1

Rattus norvegicus [12] = test: Triglyceride change in Sprague-Dawley rat after 30 mg/kg peroral administration; conditions: route oral
Rattus norvegicus [13] = test: Brown adipose tissue weight in Sprague-Dawley rat after 30 mg/kg peroral administration; conditions: route oral
Rattus norvegicus [14] = test: Total Cholesterol change in Sprague-Dawley rat after 30 mg/kg peroral administration; conditions: route oral
Rattus norvegicus [15] = test: Body weight of Sprague-Dawley rat after 30 mg/kg peroral administration; conditions: route oral
Rattus norvegicus [16] = test: Heart weight of Sprague-Dawley rat after 30 mg/kg peroral administration; conditions: route oral
Rattus norvegicus [17] = test: Body weight of Sprague-Dawley rat after 10 mg/kg peroral administration; conditions: route oral
Rattus norvegicus [18] = test: Triglyceride change in Sprague-Dawley rat after 10 mg/kg peroral administration; conditions: route oral
Rattus norvegicus [19] = test: Heart weight of Sprague-Dawley rat after 10 mg/kg peroral administration; conditions: route oral
Rattus norvegicus [20] = test: Total Cholesterol change in Sprague-Dawley rat after 10 mg/kg peroral administration; conditions: route oral
Rattus norvegicus [21] = test: Brown adipose tissue weight in Sprague-Dawley rat after 10 mg/kg peroral administration; conditions: route oral
Mus musculus [22] = test: Fasting plasma glucose levels after 15 mg/kg peroral administration in db/db Mouse; assay type: functional; conditions: route oral
Outline: as §1

Mus musculus [23] = test: Fasting plasma glucose levels after 5 mg/kg peroral administration in db/db Mouse; assay type: functional; conditions: route oral
Outline: as §1

[24] = Bioavailability was determined in rat; assay type: ADME, organism-based; conditions: in vivo
Rattus norvegicus [25] = test: Total Cholesterol change in Sprague-Dawley rat after 150 mg/kg peroral administration; conditions: route oral
[26] = biological target: T1, Peroxisome proliferator-activated receptor gamma; test: Binding affinity towards peroxisome proliferator activated receptor gamma (PPAR gamma); Not active
Outline: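 Scintillation proximity (SPA) radioligand binding assay run at 15 C. The IC50 is converted to an apparent Ki with the Cheng-Prusoff equation.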

Rattus norvegicus [27] = test: Triglyceride change in Sprague-Dawley rat after 150 mg/kg peroral administration; conditions: route oral
[28] = biological target: T2, Peroxisome proliferator-activated receptor alpha; test: Binding affinity towards human peroxisome proliferator activated receptor alpha (PPAR alpha) by HTRF assay; Weakly active
Rattus norvegicus [29] = test: Heart weight of Sprague-Dawley rat after 150 mg/kg peroral administration; conditions: route oral
Rattus norvegicus [30] = test: Brown adipose tissue weight in Sprague-Dawley rat after 150 mg/kg peroral administration; conditions: route oral
Rattus norvegicus [31] = test: Body weight of Sprague-Dawley rat after 150 mg/kg peroral administration; conditions: route oral
Mus musculus [32] = test: Fasting plasma glucose levels after 150 mg/kg peroral administration in db/db Mouse; assay type: functional; conditions: route oral
Outline: as §1

Row | SMILES | EC50 [1] [µM] | Ki [2] [µM] | EC50 [3] [µM] | Ki [4] [µM] | FPG correction (Mus musculus [5]) [%] | Change (Rattus norvegicus [12]) [%] | BAT weight (Rattus norvegicus [13]) [g] | Change (Rattus norvegicus [14]) [%] | Body weight (Rattus norvegicus [15]) [g] | Heart weight (Rattus norvegicus [16]) [g] | other results
1 | CCCc1c(O)c(C(=O)CC)cc(Cl)c1OC(C(=O)O)c1ccccc1 (stereo not given) | 3.76 | 0.293 | 0.804 | 0.985 | – | – | – | – | – | – | –
2 | CCCc1cc2c(C(F)(F)F)noc2c(CCC)c1O[C@H](C(=O)O)c1ccccc1 | 0.194 | 0.012 | – | 0.618 | 50 | – | – | – | – | – | –
3 | COC(=O)c1cc(C)c(OC(C(=O)O)c2ccccc2)c(C)c1 (stereo not given) | – | 0.225 | – | > 10 | – | – | – | – | – | – | –
4 | CCCc1c(OC(C(=O)O)c2ccccc2)ccc2c(C(F)(F)F)noc12 (stereo not given) | 4.6 | 0.098 | 0.836 | – | – | – | – | – | – | – | FPG correction (Mus musculus [6]): -5%; Ki [7]: Partially active
5 | CCCc1cc2c(C(F)(F)F)noc2c(CCC)c1O[C@@H](C(=O)O)c1ccccc1 | 3.15 | – | – | – | – | – | – | – | – | – | Ki [8]: Partially active; Ki [9]: Partially active
6 | CCCc1cc2c(C(F)(F)F)noc2c(CCC)c1OC(C(=O)O)c1ccc(C(F)(F)F)cc1 (stereo not given) | 0.079 | 0.018 | 0.023 | 0.104 | 83 | -41 | 0.27 | -32 | 318 | 1.14 | FPG correction (Mus musculus [10]): 21%; FPG correction (Mus musculus [11]): 41%
7 | CCCc1cc(C(=O)CC)c(O)c(CCC)c1OC(C(=O)O)c1ccccc1 (stereo not given) | 1.09 | 0.081 | 0.037 | – | 42 | -8 | 0.34 | -7 | 294 | 1.06 | FPG correction (Mus musculus [6]): 55%; Body weight (Rattus norvegicus [17]): 290 g; Change (Rattus norvegicus [18]): -64%; Heart weight (Rattus norvegicus [19]): 1.11 g; Change (Rattus norvegicus [20]): -36%; Ki [7]: Partially active; BAT weight (Rattus norvegicus [21]): 0.29 g
8 | CCCc1cc2c(C(F)(F)F)noc2c(CCC)c1OC(C(=O)O)c1ccc(CCc2ccccn2)cc1 (stereo not given) | 0.11 | 0.065 | 0.028 | 0.197 | 75 | – | – | – | – | – | –
9 | CCCc1cc(C(=O)OC)cc(CCC)c1OC(C(=O)O)c1ccccc1 (stereo not given) | – | 0.063 | – | 1.1 | – | – | – | – | – | – | –
10 | CCCc1c(OC(C(=O)O)c2ccccc2)c(Cl)cc2c(CC)noc12 (stereo not given) | 1.12 | 0.038 | 0.162 | – | – | -11 | 0.34 | -9 | 312 | 1.22 | FPG correction (Mus musculus [22]): 47%; Ki [9]: Partially active; FPG correction (Mus musculus [23]): 10%
11 | CCCc1cc(C(=O)OC)cc(Cl)c1OC(C(=O)O)c1ccccc1 (stereo not given) | – | 0.057 | – | 8.53 | – | – | – | – | – | – | –
12 | CCCc1cc2c(C(F)(F)F)noc2c(CCC)c1OC(C(=O)O)c1ccccc1 (stereo not given) | 0.365 | 0.037 | 0.015 | 0.956 | – | -52 | 0.28 | -27 | 276 | 1.05 | FPG correction (Mus musculus [6]): 91%; bioavailability [24]: 11%
13 | CCCc1cc2c(C(F)(F)F)noc2c(CCC)c1OC(C(=O)O)c1ccc(C(C)C)cc1 (stereo not given) | – | – | – | – | 61 | – | – | – | – | – | FPG correction (Mus musculus [11]): 31%
14 | CCCc1cc2c(CC)noc2c(CCC)c1OC(C(=O)O)c1ccccc1 (stereo not given) | 0.56 | 0.061 | 0.08 | 2.68 | – | – | – | – | – | – | –
15 | CCCc1cc2c(C(F)(F)F)noc2c(CCC)c1OC(C(=O)O)c1ccc(OCc2ccccn2)cc1 (stereo not given) | 0.047 | 0.064 | 0.019 | 0.268 | – | -47 | 0.42 | -38 | 297 | 1.15 | FPG correction (Mus musculus [6]; 30 mg/kg): 90% and 51%
16 | CCCc1cc(C(=O)OC)cc(C)c1OC(C(=O)O)c1ccccc1 (stereo not given) | – | 0.028 | – | 5.94 | – | – | – | – | – | – | –
17 | CCCc1cc2c(C(F)(F)F)noc2c(CCC)c1OC(C(=O)O)c1ccc(Cl)cc1 (stereo not given) | 0.11 | 0.105 | 0.01 | 0.175 | 74 | -56 | 0.22 | -23 | 297 | 1.17 | FPG correction (Mus musculus [11]): 31%
18 | CC(C)(Oc1ccc(C(=O)c2ccc(Cl)cc2)cc1)C(=O)O [FENOFIBRIC ACID] | – | 35 | – | – | – | – | – | – | – | – | Change (Rattus norvegicus [25]): -18%; Ki [26]: Not Active; Change (Rattus norvegicus [27]): -23%; Ki [28]: Partially active; Heart weight (Rattus norvegicus [29]): 1.18 g; BAT weight (Rattus norvegicus [30]): 0.33 g; Body weight (Rattus norvegicus [31]): 308 g; FPG correction (Mus musculus [32]): 17%
